Source: PubChem
Most compounds without a hit are left out; they make up all but 2.6% or so of the library.
EP2 antag: EP2 receptor (human) inhibition; inhibition, % at 25 µM; hit rate 0.52% among 260,000; C6 glioma cells expressing human EP2, cAMP TR-FRET; cells stimulated with saturating PGE2; AID 1422;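 active = percent inhibition above 40 after rounding to a whole number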;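 also: rat C6 glioma host cells with rolipram phosphodiesterase inhibitor present; the protocol text gives 20 µM as final concentration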
Target sequence (P43116 whole entry, looked up): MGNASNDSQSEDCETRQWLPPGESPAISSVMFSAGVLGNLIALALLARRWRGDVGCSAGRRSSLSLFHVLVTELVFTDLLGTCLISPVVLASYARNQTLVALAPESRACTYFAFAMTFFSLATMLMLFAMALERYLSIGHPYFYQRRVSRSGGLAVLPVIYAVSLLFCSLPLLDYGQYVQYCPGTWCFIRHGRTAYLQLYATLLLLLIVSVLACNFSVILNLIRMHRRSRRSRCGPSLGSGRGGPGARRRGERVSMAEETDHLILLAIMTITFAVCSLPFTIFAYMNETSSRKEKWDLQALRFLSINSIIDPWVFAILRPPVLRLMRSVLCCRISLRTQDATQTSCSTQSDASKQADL
T cell modulator: T cell immune modulators affecting CD8 T cell-vesicle binding. response (vesicle binding), % at 7 µM. hit rate 0.068% among 330,000. 2C CD8+ T cell-vesicle binding, flow cytometry; hits give low values. AID 2052;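 active = response, share of CD8 T cells binding vesicles, and their 90th percentile fluorescence all below set limits, cut at about 80% in these data, passing the limit was not always enough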;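 also: values below 100% mean blocked vesicle binding to the CD8+ T cells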
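System: murine 2C transgenic CD8+ T lymphocytes; also added: QL9-loaded Drosophila micro-vesicles; times: binding 1.5 h at 37 °C; measured by: flow cytometry, PE anti-B7-1 (FL2) versus Alexa647 anti-CD8 (FL8), PFA-fixed; control set: Peptide-free naked vesicles (low) and QL9 vesicles with 0.7% DMSO vehicle (high)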
Granule exo inh: lytic granule exocytosis inhibition; inhibition, % at 10 µM; TALL-104 LAMP-1 surface exposure, flow cytometry; cells stimulated with thapsigargin and PMA; hit rate 0.66% among 360,000;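 active = inhibition above about 55%, limit read from the data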
MC4R antag cAMP: blocks human MC4R cAMP signaling; MC4R-expressing cells, MTII-stimulated cAMP, LANCE TR-FRET; inhibition, % at 6.5 µM; hit rate 0.48% among 360,000; AID 540295;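 active = inhibition above its plate's cutoff, the mean of tested wells on that plate plus 3 SD, cut at about 29% in these data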;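 also: 0% = Melanotan II alone and 100% = Melanotan II plus saturating MCL0020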
Target sequence (P32245 whole entry, looked up): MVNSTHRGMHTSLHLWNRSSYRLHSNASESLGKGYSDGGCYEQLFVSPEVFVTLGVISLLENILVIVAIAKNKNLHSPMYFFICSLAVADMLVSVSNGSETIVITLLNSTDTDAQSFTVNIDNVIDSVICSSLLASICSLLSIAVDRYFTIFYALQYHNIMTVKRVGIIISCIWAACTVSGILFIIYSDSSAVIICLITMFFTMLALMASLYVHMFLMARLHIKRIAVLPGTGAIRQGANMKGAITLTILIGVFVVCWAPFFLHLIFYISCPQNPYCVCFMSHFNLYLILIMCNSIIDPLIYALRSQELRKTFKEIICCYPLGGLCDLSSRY
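System: U2OS cells stably expressing human melanocortin 4 receptor (MC4R). Reagent: Melanotan II challenge after compound preincubation. Doses: 6.5 µM. Times: 30-min compound, 1-h challenge, 1-h detection, room temperature. Measured by: TR-FRET with Eu-cAMP and labeled anti-cAMP, 671 nm. Replicates: singlicate.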
MC4R ag barr: human MC4R agonism via beta-arrestin; P32245; U2OS MC4R beta-arrestin complementation, luminescence; percent of melanotan II response, DMSO zero; activation, % at 8.9 µM; hit rate 0.98% among 360,000; AID 540308;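 active = activation above a per-plate cutoff, the mean activation of sample wells on that plate plus 3 SD, cut at about 8% in these data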
EP2 modulator: modulates human prostaglandin E2 receptor EP2 signaling | P43116 | EP2-expressing cells, cAMP HTRF FRET, PGE2 co-stimulation | induction, % at 25 µM | hit rate 0.83% among 260,000;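 active = compounds whose cAMP rise, as percent of the full-agonist control response, exceeds 60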;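 also: rat C6 glioma line stably carrying human EP2 under a CMV promoter; the protocol text gives 20 µM as final concentration; 100% = response of wells given 1 µM PGE2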
An asterisk follows results filed as active; i = inactive; . = not tested or not shown; ! = not confirmed by another sample.

SMILES | EP2 antag | T cell modulator | Granule exo inh | MC4R antag cAMP | MC4R ag barr | EP2 modulator
CCCCCOc1ccc(/C=N/NC(=O)c2nnn(-c3nonc3N)c2CN2CCCCCC2)cc1 | . | 387.9 | -0.1 | 12.7 | -0.9 | .
COc1ccccc1NC(=O)c1c(N=Cc2cccc([N+](=O)[O-])c2)cnn1C | 11.7 | 273.2 | 61.9* | 4.4 | 2.2 | -8.0
O=C(CNS(=O)(=O)c1cccc(F)c1)OCC(=O)N1CCCC1=O | . | i | 1.2 | 15.8 | -0.7 | .
COc1cc2c(cc1NC(=S)Nc1cccc3ccccc13)oc1ccccc12 | 42.5* | 257.3 | 0.1 | 2.6 | -0.9 | -27.9
C#CC1(O)CCCC2C3CCC4CC(OC(C)=O)CCC4(C)C3C(=O)CC21C (configuration not stated) | . | . | -3.0 | 5.9 | 3.7 | .
Cc1cc2c(cc1C)CSC(c1ccc(O)cc1)SC2 | 20.3 | 595.2 | -4.8 | -4.7 | 8.6* | -15.8
Cc1ccc(Cl)c(OCC(=O)Nc2ccc3c(c2)OCCO3)c1 | 13.6 | 354.7 | -1.0 | 11.2 | 9.0* | -35.7
CCOC(=O)C1=C(C)N(C)C(c2ccccc2)(C(F)(F)F)NC1=O (configuration not stated) | 42.7* | . | . | . | . | -17.9
C/C(=N\NC(=S)NCc1ccccc1)c1ccccc1F | 3.0 | 146.9 | -3.8 | -8.8 | -2.5 | 64.4*
c1ccc(-c2cc3ccccc3nc2N2CCCC2)cc1 | 12.4 | 187.4 | -1.2 | 5.7 | 1.8 | 17.9
Nc1nc2c(C(=O)NCc3cccs3)nnn2c2cccc(Cl)c12 | 48.9* | . | . | . | . | 1.4
COc1ccc(CN2C(=O)C(C)Nc3ncnc(N4CCN(c5ccccn5)CC4)c32)cc1 (configuration not stated) | . | 0.0* | -3.0 | 2.1 | -5.8 | .
CC(=O)CSc1nc(C2CC2)cc(C(F)(F)F)c1C#N | 18.6 | . | . | . | . | 86.4*
Cc1cc(CN2CCCCC2)c(O)c(CN2CCCCC2)c1 | 58.7* | . | . | . | . | 30.9
C=CC(=O)N1C/C(=C/c2ccccc2)C(=O)/C(=C\c2ccccc2)C1 | . | . | 70.7* | 22.5 | -1.5 | .
Cc1c(OCc2ccc(C(=O)O)cc2)ccc2c(-c3ccccc3)cc(=O)oc12 | 11.6 | 487.9 | -6.2 | -5.1 | -1.9 | 21.0
C=CCOc1ccc(Cl)cc1CNC1CCCC1 | 4.8 | 176.6 | 7.3 | 3.0 | -3.0 | 62.2*
CCOC(=O)c1c(NC(=O)Cn2cc([N+](=O)[O-])cn2)sc2c1CCC2 | 15.5 | 212.8 | 3.3 | 10.0 | 9.3* | 52.3
Cc1nc2nc(C)c(CCC(=O)N3CCc4ccccc43)c(C)n2n1 | 9.1 | 521.1 | -1.3 | 4.8 | -2.3 | 35.8
COc1ccc(-c2noc(COc3ccc4c(c3)OCO4)n2)cc1 | 99.3* | 700.0 | -1.8 | 15.4 | 5.5 | -16.9
CCOc1ccc(N=Nc2c(=O)[nH]n3c(C)cc(C)nc23)cc1 | 3.8 | i | 9.4 | -21.3 | -1.2 | 8.4
CCn1c(CNC(=O)COc2ccc(C(C)C)cc2)nnc1SCC(=O)NC1CCCCC1C (configuration not stated) | 8.8 | 652.7 | 4.9 | -1.1 | -1.2 | 20.7
CCCCCCc1nc2ccccc2c(=O)n1NC(=O)c1c(O)c2cccc3c2n(c1=O)CCC3 | . | . | . | . | . | 24.7
COc1ccc(OC)c(C(c2nnnn2C2CCCC2)N2CCN(c3ccccc3F)CC2)c1 (configuration not stated) | 4.8 | 220.3 | 4.4 | 4.0 | -2.9 | 65.8*!
Cc1cccc(C(=O)OCC(=O)c2ccc3c(c2)OCO3)c1O | . | 464.8 | -1.3 | -0.2 | -0.7 | .
SMILES | EP2 antag | T cell modulator | Granule exo inh | MC4R antag cAMP | MC4R ag barr | EP2 modulator
O=C(CSc1nc2ccccc2n1S(=O)(=O)c1cccc([N+](=O)[O-])c1)NCCc1ccccc1 | 3.5 | 273.0 | 11.8 | 3.0 | 9.4* | 23.2
C[C@@]12CCC(=O)C=C1CC[C@H]1[C@H]2[C@@H](O)C[C@]2(C)[C@@H]1CC[C@@]2(O)C(=O)COC(=O)C1CCCC1 | 49.6* | . | . | . | . | -5.9
COc1ccc(OC)c(Nc2nc(N)c([N+](=O)[O-])c(N3CCOCC3)n2)c1 | . | 176.6 | -6.2 | -13.0 | -0.8 | .
CCOC(=O)c1c(NC(C)=O)sc2c1CCC(C=O)=C2Sc1ccccc1 | 10.6 | 430.1 | 94.7* | -12.2 | -1.5 | 42.8
CC1=C/C(=N\OS(=O)(=O)c2ccccc2)C(C(C)C)=CC1=O | 28.1 | 397.6 | 12.9 | 45.4* | 30.7* | -66.8
C(=N\N1CCN(C2c3ccccc3-c3ccccc32)CC1)/c1ccncc1 | 9.4 | 119.1 | 0.8 | 4.8 | 7.1 | 61.1*
CC1(C)CC2C1CC[C@]1(C)CCC3C(C(=O)O)CC(=O)O[C@@]32C1 (some centres not stated) | 14.7 | . | . | . | . | 23.3
COc1ccc(-n2c(-c3ccccc3)nc(=S)c3c2CCCC3)cc1 | . | 327.2 | 1.5 | -4.2 | -1.6 | 40.4
Nc1nc(SCC(=O)NC2CCCC2)[nH]c(=O)c1NC(=O)c1cccs1 | 10.1 | 172.8 | -3.1 | -4.0 | 0.1 | 40.7
COc1ccc(Cl)cc1Nc1nc(C)nc2c1nnn2Cc1ccccc1 | . | 291.0 | -4.1 | 9.5 | -0.8 | .
Cc1cccc(NC(=O)c2ccccc2-c2ccccc2)c1 | 7.2 | 119.7 | -1.2 | 4.5 | 0.1 | 43.4
NC(N)=NC(N)=Nc1cccc2ccccc12 | 7.5 | 269.2 | -4.4 | 3.9 | -0.4 | -31.4
O=C(CSc1nnc(CNc2ccc(F)cc2)o1)Nc1ccc(Br)cc1 | 19.6 | . | . | . | . | -108.6
c1cc2c(cnc3cscc32)s1 | 42.2* | 830.2 | 0.7 | 19.5 | -0.1 | -48.2
O=C1C(=O)c2ccccc2C(O)=C1C(CCc1ccccc1)C1=C(O)c2ccccc2C(=O)C1=O | 42.1* | . | . | . | . | 26.9
Clc1ccc(N=c2ssnc2Cl)nc1 | 8.7 | 159.7 | 87.1* | 4.9 | -2.1 | -75.9
COCC(=O)N(C)C[C@@H]1Oc2cc(Br)ccc2S(=O)(=O)N([C@H](C)CO)C[C@H]1C | . | . | -2.3 | 13.3 | 0.2 | .
O=C(NC1CCS(=O)(=O)C1)c1cccnc1 (configuration not stated) | 4.8 | 27.4* | . | . | . | 0.6
COc1ccccc1C(=O)Nc1ccc(-c2nnn(CC(=O)N3CCOCC3)n2)cc1 | 3.0 | 391.4 | 16.7 | 0.4 | 1.8 | 12.7
CCCCCOc1ccc(C(=O)CCN2CCOCC2)cc1 | . | 223.6 | 7.2 | 9.2 | -1.8 | .
Cc1ccc(/C=C/C(=O)OCC(=O)N2CC(=O)Nc3ccccc32)o1 | 1.6 | 167.7 | 4.2 | -13.1 | 0.9 | -58.9
Cc1c(/C=N/NC(=O)c2ccc(O)cc2)c2ccccn2c1C(=O)c1ccc(F)cc1 | 8.9 | 301.7 | 23.3 | 6.1 | 0.4 | -58.0
CN1C/C(=C/c2ccncc2)C(=O)/C(=C/c2ccncc2)C1 | . | 515.9 | -6.4 | 4.1 | 0.4 | .
CC(C(N)=O)N1c2cccc3cccc(c23)S1(=O)=O (configuration not stated) | 9.1 | 982.2 | -7.0 | 3.1 | 2.2 | 19.4
